Assay results taken from ChEMBL document CHEMBL3751740, “New MKLP-2 inhibitors in the paprotrain series: Design, synthesis and biological evaluations” (Bioorg Med Chem, 2016).

Columns and labels:
[1] = target: T1, Kinesin-like protein KIFC3 (Homo sapiens) (UniProt Q9BVG8); experiment: Inhibition of porcine brain microtubule-stimulated human recombinant GST-tagged KIFC3 ATPase activity at 15 uM by microplate reader in presence of Mg2+ ATP relative to control
T1 sequence (whole entry): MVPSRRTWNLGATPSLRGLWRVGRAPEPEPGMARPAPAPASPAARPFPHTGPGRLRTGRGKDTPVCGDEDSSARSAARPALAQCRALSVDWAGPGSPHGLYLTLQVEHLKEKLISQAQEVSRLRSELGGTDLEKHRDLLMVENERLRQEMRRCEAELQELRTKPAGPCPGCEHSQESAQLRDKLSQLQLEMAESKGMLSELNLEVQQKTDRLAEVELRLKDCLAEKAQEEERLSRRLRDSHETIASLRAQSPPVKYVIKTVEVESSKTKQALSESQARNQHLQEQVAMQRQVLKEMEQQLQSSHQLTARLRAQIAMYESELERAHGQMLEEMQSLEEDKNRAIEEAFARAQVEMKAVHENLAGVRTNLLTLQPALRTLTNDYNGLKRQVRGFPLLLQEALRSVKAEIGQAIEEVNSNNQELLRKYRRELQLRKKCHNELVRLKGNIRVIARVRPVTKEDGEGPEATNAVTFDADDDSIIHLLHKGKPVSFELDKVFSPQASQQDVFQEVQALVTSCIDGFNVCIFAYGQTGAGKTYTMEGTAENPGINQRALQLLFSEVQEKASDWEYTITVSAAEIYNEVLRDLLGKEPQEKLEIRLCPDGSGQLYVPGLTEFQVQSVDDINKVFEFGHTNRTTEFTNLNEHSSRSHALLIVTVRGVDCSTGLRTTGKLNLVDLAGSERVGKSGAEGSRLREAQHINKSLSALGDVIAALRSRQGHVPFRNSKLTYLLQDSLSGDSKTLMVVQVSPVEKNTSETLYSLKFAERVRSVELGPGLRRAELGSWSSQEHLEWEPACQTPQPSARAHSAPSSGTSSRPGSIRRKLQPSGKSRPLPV
Outline: (§1)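 Each kinesin motor domain was tested against MT-stimulated ATPase at 22 °C in triplicate, with compounds at 15 µM. Buffer was 7.5 mM PIPES-NaOH pH 7.0 with MgCl2, Taxol, ELIPA reagents and 1.25 mg/mL MTs. Reactions were started with 1 mM Mg2+ATP and read kinetically at 360 nm. Monastrol and AMP-PNP (1 mM) were the controls.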

[2] = target: T2, Chromosome-associated kinesin KIF4A (Homo sapiens) (UniProt O95239); experiment: Inhibition of porcine brain microtubule-stimulated human recombinant GST-tagged Kif4A ATPase activity at 15 uM by microplate reader in presence of Mg2+ ATP relative to control; outline: as §1
T2 sequence (whole entry): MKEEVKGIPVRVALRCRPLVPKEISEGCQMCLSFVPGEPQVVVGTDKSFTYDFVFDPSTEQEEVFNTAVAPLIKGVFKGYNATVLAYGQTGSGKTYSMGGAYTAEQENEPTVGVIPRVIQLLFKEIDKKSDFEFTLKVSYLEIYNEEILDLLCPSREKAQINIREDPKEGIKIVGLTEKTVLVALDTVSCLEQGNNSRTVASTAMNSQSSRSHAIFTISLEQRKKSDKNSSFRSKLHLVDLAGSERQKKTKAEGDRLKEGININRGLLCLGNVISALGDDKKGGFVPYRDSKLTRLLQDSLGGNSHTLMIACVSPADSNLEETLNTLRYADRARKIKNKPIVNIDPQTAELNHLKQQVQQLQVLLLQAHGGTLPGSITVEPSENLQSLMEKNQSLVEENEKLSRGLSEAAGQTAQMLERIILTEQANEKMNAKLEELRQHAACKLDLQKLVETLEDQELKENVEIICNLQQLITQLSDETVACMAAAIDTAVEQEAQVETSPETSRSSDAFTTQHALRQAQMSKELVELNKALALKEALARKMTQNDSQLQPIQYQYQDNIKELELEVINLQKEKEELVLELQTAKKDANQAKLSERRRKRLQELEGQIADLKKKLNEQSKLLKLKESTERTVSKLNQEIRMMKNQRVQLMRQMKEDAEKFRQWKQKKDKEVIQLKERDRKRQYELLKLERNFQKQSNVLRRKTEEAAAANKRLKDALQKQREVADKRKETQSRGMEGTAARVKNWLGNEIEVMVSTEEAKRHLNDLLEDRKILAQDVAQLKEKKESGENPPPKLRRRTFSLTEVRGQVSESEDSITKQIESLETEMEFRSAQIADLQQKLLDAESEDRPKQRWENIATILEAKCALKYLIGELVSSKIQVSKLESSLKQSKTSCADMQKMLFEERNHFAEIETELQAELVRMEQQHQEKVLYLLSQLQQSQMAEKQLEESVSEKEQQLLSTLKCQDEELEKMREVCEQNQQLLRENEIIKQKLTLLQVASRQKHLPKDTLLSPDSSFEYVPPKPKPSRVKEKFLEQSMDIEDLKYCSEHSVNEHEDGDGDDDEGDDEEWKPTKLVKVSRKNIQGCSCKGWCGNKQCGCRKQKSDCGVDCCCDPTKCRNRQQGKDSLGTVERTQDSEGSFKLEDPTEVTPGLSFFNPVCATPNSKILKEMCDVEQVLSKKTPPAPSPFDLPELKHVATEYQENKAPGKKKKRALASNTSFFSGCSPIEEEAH

CCOC(=O)C1=C(C)NC(=S)NC1c1cccc(O)c1 (configuration not stated)
inhibition [1]: < 20% | inhibition [2]: < 20%

COc1cccc2[nH]cc(/C(C#N)=C/c3cccnc3)c12
inhibition [1]: < 20% | inhibition [2]: < 20%

N#C/C(=C\c1cccnc1)c1c[nH]c2ccc(OCc3ccccc3)cc12
inhibition [1]: < 20% | inhibition [2]: < 20%

COc1ccc2[nH]cc(/C(C#N)=C/c3cccnc3)c2c1
inhibition [1]: < 20% | inhibition [2]: < 20%

COc1ccc2c(/C(C#N)=C/c3cccnc3)c[nH]c2c1
inhibition [1]: < 20% | inhibition [2]: < 20%

N#C/C(=C\c1ccc2c(c1)OCO2)c1c[nH]c2ccccc12
inhibition [1]: < 20% | inhibition [2]: < 20%
